Assay results as given in ChEMBL document CHEMBL1149822, “Synthesis, antimicrobial and anti-inflammatory activities of some 1,2,4-triazolo[3,4-b][1,3,4]thiadiazoles and 1,2,4-triazolo[3,4-b][1,3,4]thiadiazines bearing trichlorophenyl moiety” (2008).
Converted amounts (≈) assume the structure as drawn.

Assays:
Rattus norvegicus [1] = experiment: Antiinflammatory activity against carrageenan-induced paw oedema in albino rat at 1.5 mg/kg, po, relative to control; assay type: functional
Method in brief: (§1)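 Albino rats of 180–250 g were fasted 18 h and placed in groups of six. Samples were suspended in 2% w/v acacia mucilage, and the vehicle group served as control. 30 min after dosing, carrageenan (1 mg mL⁻¹, 0.1 mL) was injected subcutaneously into the right hind paw. Paw volume was measured immediately and at 3 h, and % oedema inhibition was calculated versus vehicle controls.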

Aspergillus flavus [2] = experiment: Antifungal activity against Aspergillus flavus NCIM 524 at 3.125 ug/ml after 3 to 4 days; assay type: functional; conditions: read-out: IZ
Method in brief: (§2)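 Agar of peptone 1 g, D-glucose 4 g and agar 2 g per 100 mL water, pH 5.7, was lawned with a fungal spore suspension in normal saline. The excess was decanted and plates were dried at 37 °C for 1 h. Wells were punched and compounds in DMSO were added, with a DMSO control. Plates were run in triplicate at 37 °C for 3–4 days, and the inhibition zone diameter was measured.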

[3] = test system: Trichophyton mentagrophytes; experiment: Antifungal activity against Trichophyton mentagrophytes at 3.125 ug/ml after 3 to 4 days; assay type: functional; conditions: read-out: IZ; method in brief: as §2
Talaromyces marneffei [4] = experiment: Antifungal activity against Penicillium marneffei at […] ug/ml after 3 to 4 days; assay type: functional; conditions: read-out: IZ
Aspergillus fumigatus [5] = experiment: Antifungal activity against Aspergillus fumigatus NCIM 902 at […] ug/ml after 3 to 4 days; assay type: functional; conditions: read-out: IZ
Aspergillus flavus [6] = experiment: Antifungal activity against Aspergillus flavus NCIM 524 by serial plate dilution method; assay type: functional; method in brief: as §2
[7] = test system: Trichophyton mentagrophytes; experiment: Antifungal activity against Trichophyton mentagrophytes by serial plate dilution method; assay type: functional
Aspergillus fumigatus [8] = experiment: Antifungal activity against Aspergillus fumigatus NCIM 902 by serial plate dilution method; assay type: functional
Talaromyces marneffei [9] = experiment: Antifungal activity against Penicillium marneffei by serial plate dilution method; assay type: functional; method in brief: as §2
Escherichia coli [10] = experiment: microbe, parasite or virus in culture; assay type: functional; conditions: ATCC25922, read-out: IZ
Rattus norvegicus [11] = experiment: Antiinflammatory activity against carrageenan-induced paw oedema in albino rat at 50 mg/kg, po relative to control; assay type: functional; method in brief: as §1
[12] = test system: Trichophyton mentagrophytes; experiment: Antifungal activity against Trichophyton mentagrophytes at […] ug/ml after 3 to 4 days; assay type: functional; conditions: read-out: IZ
Escherichia coli [13] = experiment: Antibacterial activity against Escherichia coli ATTC 25922 after 16 to 18 hrs by serial plate dilution method; assay type: functional; conditions: ATCC25922
Method in brief: (§3)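 Serial dilutions were made in Mueller-Hinton broth in tubes, adjusted to […] with phosphate buffer, and inoculated with a standardized bacterial suspension. Tubes were incubated at 37 °C for 16–18 h. MIC was taken as the lowest concentration with no visible growth.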

Klebsiella pneumoniae [14] = experiment: Antibacterial activity against Klebsiella pneumoniae after 16 to 18 hrs by serial plate dilution method; assay type: functional; method in brief: as §3
Aspergillus flavus [15] = experiment: Antifungal activity against Aspergillus flavus NCIM 524 at […] ug/ml after 3 to 4 days; assay type: functional; conditions: read-out: IZ
Pseudomonas aeruginosa [16] = experiment: microbe, parasite or virus in culture; assay type: functional; conditions: ATCC27853, read-out: IZ
Aspergillus fumigatus [17] = experiment: Antifungal activity against Aspergillus fumigatus NCIM 902 at 6.5 ug/ml after 3 to 4 days; assay type: functional; conditions: read-out: IZ; method in brief: as §2
Staphylococcus aureus [18] = experiment: Antibacterial activity against Staphylococcus aureus ATTC 25923 after 16 to 18 hrs by serial plate dilution method; assay type: functional; method in brief: as §3
Staphylococcus aureus [19] = experiment: Antibacterial activity against Staphylococcus aureus ATTC 25923 at […] ug/ml after 3 to 4 days; assay type: functional; conditions: read-out: IZ
Pseudomonas aeruginosa [20] = experiment: Antibacterial activity against Pseudomonas aeruginosa ATTC 27853 after 16 to 18 hrs by serial plate dilution method; assay type: functional; conditions: ATCC27853; method in brief: as §3
Klebsiella pneumoniae [21] = experiment: microbe, parasite or virus in culture; assay type: functional; conditions: read-out: IZ
Staphylococcus aureus [22] = experiment: microbe, parasite or virus in culture; conditions: read-out: IZ
Pseudomonas aeruginosa [23] = experiment: Antibacterial activity against Pseudomonas aeruginosa ATTC 27853 at 25 ug/ml after 3 to 4 days; assay type: functional; conditions: ATCC27853, read-out: IZ
Method in brief: (§4)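 Agar well diffusion. Plates were seeded with a bacterial suspension, the excess was decanted and plates were dried at 37 °C for 1 h. Wells were punched and compounds in DMSO were added, with DMSO wells as control. Plates were run in triplicate at 37 °C for 3–4 days and zones of inhibition were scored.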

Escherichia coli [24] = experiment: Antibacterial activity against Escherichia coli ATTC 25922 at 12 ug/ml after 3 to 4 days; assay type: functional; conditions: ATCC25922, read-out: IZ; method in brief: as §4
[25] = test system: Trichophyton mentagrophytes; experiment: Antifungal activity against Trichophyton mentagrophytes at 25 ug/ml after 3 to 4 days; assay type: functional; conditions: read-out: IZ; method in brief: as §2
Aspergillus flavus [26] = experiment: Antifungal activity against Aspergillus flavus NCIM 524 at 25 ug/ml after 3 to 4 days; assay type: functional; conditions: read-out: IZ; method in brief: as §2
Staphylococcus aureus [27] = experiment: Antibacterial activity against Staphylococcus aureus ATTC 25923 at 12 ug/ml after 3 to 4 days; assay type: functional; conditions: read-out: IZ; method in brief: as §4
Klebsiella pneumoniae [28] = experiment: Antibacterial activity against Klebsiella pneumoniae at 25 ug/ml after 3 to 4 days; assay type: functional; conditions: read-out: IZ; method in brief: as §4
Klebsiella pneumoniae [29] = experiment: Antibacterial activity against Klebsiella pneumoniae at 12 ug/ml after 3 to 4 days; assay type: functional; conditions: read-out: IZ; method in brief: as §4
Aspergillus fumigatus [30] = experiment: Antifungal activity against Aspergillus fumigatus NCIM 902 at 12 ug/ml after 3 to 4 days; assay type: functional; conditions: read-out: IZ; method in brief: as §2
Talaromyces marneffei [31] = experiment: Antifungal activity against Penicillium marneffei at 12 ug/ml after 3 to 4 days; assay type: functional; conditions: read-out: IZ; method in brief: as §2

| MIC (Aspergillus flavus [6]) | MIC [7] | MIC (Aspergillus fumigatus [8]) | MIC (Talaromyces marneffei [9]) | MIC (Escherichia coli [13]) | MIC (Klebsiella pneumoniae [14]) | MIC (Staphylococcus aureus [18]) | MIC (Pseudomonas aeruginosa [20]) | Compound | zone of inhibition at 6.25 µg/mL (Talaromyces marneffei [4]) | zone of inhibition at 6.25 µg/mL (Aspergillus fumigatus [5]) | zone of inhibition at 6.25 µg/mL (Escherichia coli [10]) | inhibition in vivo at 50 mg/kg (Rattus norvegicus [11]) | zone of inhibition at 6.25 µg/mL [12] | zone of inhibition at 6.25 µg/mL (Aspergillus flavus [15]) | zone of inhibition at 6.25 µg/mL (Pseudomonas aeruginosa [16]) | zone of inhibition at 6.25 µg/mL (Klebsiella pneumoniae [21]) | zone of inhibition at 12 µg/mL (Staphylococcus aureus [27]) | further results |
| --- | --- | --- | --- | --- | --- | --- | --- | --- | --- | --- | --- | --- | --- | --- | --- | --- | --- | --- |
| – | – | – | – | – | – | – | – | COc1ccc2c(c1)c(CC(=O)O)c(C)n2C(=O)c1ccc(Cl)cc1 [INDOMETHACIN] | – | – | – | – | – | – | – | – | – | inhibition in vivo at 1.5 mg/kg (Rattus norvegicus [1]): 59.7% |
| 3.12 mg/L | 3.12 mg/L | 6.25 mg/L | 6.25 mg/L | – | – | – | – | Cc1cc(C2CCCCC2)n(O)c(=O)c1.NCCO [CICLOPIROX OLAMINE] | 16 mm | 16 mm | – | – | – | – | – | – | – | zone of inhibition at 3.125 µg/mL (Aspergillus flavus [2]): 25 mm; zone of inhibition at 3.125 µg/mL [3]: 27 mm |
| 6.25 mg/L (≈ 15.2 µM) | 6.25 mg/L (≈ 15.2 µM) | 6.5 mg/L (≈ 15.8 µM) | 6.25 mg/L (≈ 15.2 µM) | 6.25 mg/L (≈ 15.2 µM) | 6.25 mg/L (≈ 15.2 µM) | 6.25 mg/L (≈ 15.2 µM) | 6.25 mg/L (≈ 15.2 µM) | COc1ccc(-c2nn3c(-c4cc(Cl)cc(Cl)c4Cl)nnc3s2)cc1 | 16 mm | – | 16 mm | 25.8% | 16 mm | 16 mm | 16 mm | 16 mm | – | zone of inhibition at 6.5 µg/mL (Aspergillus fumigatus [17]): 16 mm; zone of inhibition at 6.25 µg/mL (Staphylococcus aureus [19]): 16 mm |
| 25 mg/L (≈ 57.8 µM) | 25 mg/L (≈ 57.8 µM) | 6.25 mg/L (≈ 14.4 µM) | 6.25 mg/L (≈ 14.4 µM) | 12 mg/L (≈ 27.7 µM) | 25 mg/L (≈ 57.8 µM) | 12 mg/L (≈ 27.7 µM) | 25 mg/L (≈ 57.8 µM) | Clc1cc(Cl)c(Cl)c(-c2nnc3sc(-c4cccc5cnccc45)nn23)c1 | 16 mm | 16 mm | – | 22.6% | – | – | – | – | 11 mm | zone of inhibition at 25 µg/mL (Pseudomonas aeruginosa [23]): < 10 mm; zone of inhibition at 12 µg/mL (Escherichia coli [24]): 11 mm; zone of inhibition at 25 µg/mL [25]: < 10 mm; zone of inhibition at 25 µg/mL (Aspergillus flavus [26]): < 10 mm; zone of inhibition at 25 µg/mL (Klebsiella pneumoniae [28]): < 10 mm |
| 6.25 mg/L (≈ 15.3 µM) | 6.25 mg/L (≈ 15.3 µM) | 12 mg/L (≈ 29.3 µM) | 12 mg/L (≈ 29.3 µM) | 6.25 mg/L (≈ 15.3 µM) | 12 mg/L (≈ 29.3 µM) | 12 mg/L (≈ 29.3 µM) | 6.25 mg/L (≈ 15.3 µM) | Cc1cc(C)cc(-c2nn3c(-c4cc(Cl)cc(Cl)c4Cl)nnc3s2)c1 | – | – | 16 mm | – | 16 mm | 16 mm | 16 mm | – | 11 mm | zone of inhibition at 12 µg/mL (Klebsiella pneumoniae [29]): 11 mm; zone of inhibition at 12 µg/mL (Aspergillus fumigatus [30]): 11 mm; zone of inhibition at 12 µg/mL (Talaromyces marneffei [31]): 11 mm |

| Compound | MIC (Aspergillus flavus [6]) | MIC [7] | MIC (Aspergillus fumigatus [8]) | MIC (Talaromyces marneffei [9]) | MIC (Escherichia coli [13]) | MIC (Klebsiella pneumoniae [14]) | MIC (Staphylococcus aureus [18]) | MIC (Pseudomonas aeruginosa [20]) | zone of inhibition at 6.25 µg/mL (Talaromyces marneffei [4]) | zone of inhibition at 6.25 µg/mL (Aspergillus fumigatus [5]) | zone of inhibition at 6.25 µg/mL (Escherichia coli [10]) | inhibition in vivo at 50 mg/kg (Rattus norvegicus [11]) | zone of inhibition at 6.25 µg/mL [12] | zone of inhibition at 6.25 µg/mL (Aspergillus flavus [15]) | zone of inhibition at 6.25 µg/mL (Pseudomonas aeruginosa [16]) | zone of inhibition at 6.25 µg/mL (Klebsiella pneumoniae [21]) | zone of inhibition at 12 µg/mL (Staphylococcus aureus [27]) | further results |
| --- | --- | --- | --- | --- | --- | --- | --- | --- | --- | --- | --- | --- | --- | --- | --- | --- | --- | --- |
| O=C(O)c1cn(C2CC2)c2cc(N3CCNCC3)c(F)cc2c1=O [CIPROFLOXACIN] | – | – | – | – | – | 6.25 mg/L (≈ 18.9 µM) | 1.56 mg/L (≈ 4.71 µM) | – | – | – | 16 mm | – | – | – | 16 mm | 16 mm | – | zone of inhibition at 1.56 µg/mL (Staphylococcus aureus [22]): 22 mm |
